Data reported in ChEMBL document CHEMBL3425404, “Structure-activity relationship in a purine-scaffold compound series with selectivity for the endoplasmic reticulum Hsp90 paralog Grp94” (J Med Chem, 2015).
Calls of active or inactive are those of the source. The calls are words filed in the database; no cut-off is given here.

What was measured:
[1] = Drug uptake in tumor of nu/nu athymic mouse xenografted with human MDA-MB-468 cells at 75 mg/kg, ip measured at 2 hrs by LC-MS/MS analysis; format: ADME, organism-based; parameters: dose 75 mg/kg, route intraperitoneal; settings: read-out: Drug uptake
How it was run: (§1)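 Mice bearing subcutaneous MDA-MB-468 breast tumors (1 × 10^7 cells in right flank) got a single 75 mg/kg ip dose, n = 4 per time point. They were sacrificed at 2 and 24 h. Drug in tumor, tissues and plasma was quantified by LC−MS/MS, and tumor-to-tissue or tumor-to-plasma ratios were computed. Mean ± error.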

[2] = Ratio of drug level in tumor to plasma in nu/nu athymic mouse xenografted with human MDA-MB-468 cells at 75 mg/kg, ip measured at 24 hrs by LC-MS/MS analysis; format: ADME, organism-based; parameters: dose 75 mg/kg, route intraperitoneal; how it was run: as §1
[3] = target: Endoplasmin (Mus musculus) (UniProt P08113); assay: Inhibition of Grp94 in mouse RAW264.7 cells assessed as inhibition of CpG-induced TNFalpha production after 18 hrs by ELISA; format: cell-based
[4] = target: Endoplasmin (Homo sapiens) (UniProt P14625); assay: Inhibition of Grp94 in human SKBR3 cells overexpressing HER2 assessed as degradation of HER2 at 1 to 25 uM after 24 hrs by Western blot analysis; format: cell-based; settings: SK-BR-3
How it was run: (§2)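 SKBr3 cells were treated 24 h with DMSO vehicle or compound, then lysed in RIPA with protease inhibitors. Lysate (5−50 μg) was run on SDS−PAGE and immunoblotted for HER2 or Hsp70, with β-actin as loading control. Detection was by HRP secondary and ECL, with densitometry. Blots are representative of triplicate experiments.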

Homo sapiens [5] = organism: Homo sapiens; assay: Selectivity ratio of IC50 for recombinant Trap1 (unknown origin) to IC50 for recombinant Grp94 (unknown origin)
Mus musculus = assay: Acute toxicity in nu/nu athymic mouse xenografted with human MDA-MB-468 cells at 150 mg/kg, ip; format: organism-based; parameters: dose 150 mg/kg, route intraperitoneal; settings: in vivo
How it was run: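 MDA-MB-468 cells (1 × 10^7) were implanted sc in the right flank and allowed to grow. Tumour-bearing mice (n = 4) received 75 or 150 mg/kg ip and were followed for acute toxicity. Augmentin was given in the drinking water during therapy.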

[6] = target: Endoplasmin (Homo sapiens) (UniProt P14625); assay: Inhibition of Grp94 in HEK293T cells assessed as downregulation of TLR9 protein expression in post ER compartment after 24 hrs by confocal microscopic analysis; format: cell-based; settings: HEK-293T
How it was run: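 HEK293T cells were transfected with HA-tagged human TLR9 and split onto chamber slides 24 h later. They were then treated 24 h at varying concentrations. Cells were fixed in 4% paraformaldehyde, permeabilized with Triton X-100 and blocked in 3% BSA. They were stained with anti-HA then Cy3 secondary, with DAPI. Imaging was by confocal microscopy, and fluorescence intensity was normalized to cell number.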

Homo sapiens [7] = organism: Homo sapiens; assay: Selectivity ratio of IC50 for recombinant Hsp90beta (unknown origin) to IC50 for recombinant Grp94 (unknown origin)
[8] = target: Endoplasmin (Mus musculus) (UniProt P08113); assay: Inhibition of Grp94 in mouse differentiated C2C12 cells assessed as inhibition of IGF-2 secretion after 24 hrs by ELISA; format: cell-based
How it was run: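 C2C12 mouse myoblasts were shifted to differentiation medium (DMEM, 2% horse serum) and treated 24 h with compounds. Medium was captured overnight at 4 °C on anti-IGF-II ELISA plates and detected with biotinylated antibody, HRP-streptavidin and TMB. A450 was read, and IGF-II was quantified against a recombinant IGF-II standard curve.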

RAW264.7 = assay: Inhibition of HSP90 in mouse RAW264.7 cells assessed as inhibition of LPS-induced TNFalpha production at 2 to 16 uM after 18 hrs by ELISA; format: cell-based
[9] = Plasma concentration in nu/nu athymic mouse xenografted with human MDA-MB-468 cells at 75 mg/kg, ip measured at 2 hrs by LC-MS/MS analysis; format: ADME, organism-based; parameters: dose 75 mg/kg, route intraperitoneal; how it was run: as §1
Nucleic Acid = assay: Ratio of drug level in tumor to heart in nu/nu athymic mouse xenografted with human MDA-MB-468 cells at 75 mg/kg, ip measured at 24 hrs by LC-MS/MS analysis; format: ADME, organism-based; parameters: dose 75 mg/kg, route intraperitoneal; settings: in vivo; how it was run: as §1
[10] = Oral bioavailability in B6D2F1 mouse at 10 mg/kg by LC-MS/MS analysis; format: ADME, organism-based; settings: in vivo
How it was run: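 Male B6D2F1 mice (n = 2 per time point, 20 total) got a single 10 mg/kg iv or oral dose in 30% captisol, 5 mM citrate pH 4.2. Plasma levels at sacrifice times were measured by LC−MS/MS, converted to molar assuming 1 g = 1 mL, and plotted versus time. Oral F was derived.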

[11] = target: Heat shock protein HSP90 (Homo sapiens) (UniProt P07900+P08238); assay: Inhibition of HSP90 in human SKBR3 cells assessed as induction of HSP70 activity at 1 to 25 uM after 24 hrs by Western blot analysis; format: cell-based; settings: SK-BR-3; how it was run: as §2
Endoplasmin = Endoplasmin (Canis lupus familiaris, UniProt P41148); assay: Binding affinity to canine full-length His-tagged GRP94 (28 to 754 residues lacking 287 to 327 residues) expressed in Escherichia coli by tryptophan fluorescence assay
[12] = Binding affinity to full length yeast His-tagged Hsp90 (1 to 709) overexpressed in Escherichia coli BL21 Star (DE3) by tryptophan fluorescence assay; parameters: species or system Saccharomyces cerevisiae

Chain of Endoplasmin (Homo sapiens) (P14625 whole entry): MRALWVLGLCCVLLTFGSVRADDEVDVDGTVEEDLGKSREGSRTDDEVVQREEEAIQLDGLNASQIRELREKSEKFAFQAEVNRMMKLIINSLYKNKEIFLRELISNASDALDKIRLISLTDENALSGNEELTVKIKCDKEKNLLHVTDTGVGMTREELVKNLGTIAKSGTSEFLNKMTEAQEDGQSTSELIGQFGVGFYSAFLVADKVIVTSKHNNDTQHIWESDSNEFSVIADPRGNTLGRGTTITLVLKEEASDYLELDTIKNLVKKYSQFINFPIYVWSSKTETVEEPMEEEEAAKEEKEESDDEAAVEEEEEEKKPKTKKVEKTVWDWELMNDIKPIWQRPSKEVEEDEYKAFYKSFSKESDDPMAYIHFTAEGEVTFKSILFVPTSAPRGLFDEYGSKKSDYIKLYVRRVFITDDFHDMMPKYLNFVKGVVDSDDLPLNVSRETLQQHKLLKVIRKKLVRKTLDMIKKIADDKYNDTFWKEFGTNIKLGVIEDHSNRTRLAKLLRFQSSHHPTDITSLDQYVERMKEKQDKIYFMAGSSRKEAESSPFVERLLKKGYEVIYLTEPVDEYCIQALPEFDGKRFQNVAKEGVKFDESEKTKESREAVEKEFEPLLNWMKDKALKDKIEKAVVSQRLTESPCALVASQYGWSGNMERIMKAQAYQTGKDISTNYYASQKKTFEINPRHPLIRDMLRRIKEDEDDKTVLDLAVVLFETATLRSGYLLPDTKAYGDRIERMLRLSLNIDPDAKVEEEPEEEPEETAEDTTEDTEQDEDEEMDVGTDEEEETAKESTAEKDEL
Chain of Endoplasmin (Mus musculus) (P08113 whole entry): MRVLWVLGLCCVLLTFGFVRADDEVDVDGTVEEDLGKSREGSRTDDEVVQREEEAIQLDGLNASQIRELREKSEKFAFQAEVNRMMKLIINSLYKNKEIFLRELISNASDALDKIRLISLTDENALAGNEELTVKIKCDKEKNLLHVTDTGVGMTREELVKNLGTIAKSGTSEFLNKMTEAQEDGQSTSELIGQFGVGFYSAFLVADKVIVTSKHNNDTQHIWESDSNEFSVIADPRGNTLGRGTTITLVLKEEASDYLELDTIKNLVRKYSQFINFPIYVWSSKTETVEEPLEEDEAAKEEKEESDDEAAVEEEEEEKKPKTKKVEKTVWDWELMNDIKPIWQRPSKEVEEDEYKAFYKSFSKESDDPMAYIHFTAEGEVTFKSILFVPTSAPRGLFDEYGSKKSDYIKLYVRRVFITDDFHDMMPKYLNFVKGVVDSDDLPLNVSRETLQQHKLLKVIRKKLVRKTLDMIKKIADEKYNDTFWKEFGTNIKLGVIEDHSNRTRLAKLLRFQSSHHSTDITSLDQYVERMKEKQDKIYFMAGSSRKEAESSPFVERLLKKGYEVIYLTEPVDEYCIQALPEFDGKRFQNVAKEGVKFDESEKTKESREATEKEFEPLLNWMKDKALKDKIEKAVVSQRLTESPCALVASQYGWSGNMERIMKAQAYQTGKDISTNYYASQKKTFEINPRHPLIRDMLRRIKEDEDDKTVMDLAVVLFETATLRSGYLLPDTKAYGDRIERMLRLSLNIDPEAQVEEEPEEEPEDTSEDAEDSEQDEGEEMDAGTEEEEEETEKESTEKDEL
Chain of Endoplasmin (P41148 22-804 limits assumed): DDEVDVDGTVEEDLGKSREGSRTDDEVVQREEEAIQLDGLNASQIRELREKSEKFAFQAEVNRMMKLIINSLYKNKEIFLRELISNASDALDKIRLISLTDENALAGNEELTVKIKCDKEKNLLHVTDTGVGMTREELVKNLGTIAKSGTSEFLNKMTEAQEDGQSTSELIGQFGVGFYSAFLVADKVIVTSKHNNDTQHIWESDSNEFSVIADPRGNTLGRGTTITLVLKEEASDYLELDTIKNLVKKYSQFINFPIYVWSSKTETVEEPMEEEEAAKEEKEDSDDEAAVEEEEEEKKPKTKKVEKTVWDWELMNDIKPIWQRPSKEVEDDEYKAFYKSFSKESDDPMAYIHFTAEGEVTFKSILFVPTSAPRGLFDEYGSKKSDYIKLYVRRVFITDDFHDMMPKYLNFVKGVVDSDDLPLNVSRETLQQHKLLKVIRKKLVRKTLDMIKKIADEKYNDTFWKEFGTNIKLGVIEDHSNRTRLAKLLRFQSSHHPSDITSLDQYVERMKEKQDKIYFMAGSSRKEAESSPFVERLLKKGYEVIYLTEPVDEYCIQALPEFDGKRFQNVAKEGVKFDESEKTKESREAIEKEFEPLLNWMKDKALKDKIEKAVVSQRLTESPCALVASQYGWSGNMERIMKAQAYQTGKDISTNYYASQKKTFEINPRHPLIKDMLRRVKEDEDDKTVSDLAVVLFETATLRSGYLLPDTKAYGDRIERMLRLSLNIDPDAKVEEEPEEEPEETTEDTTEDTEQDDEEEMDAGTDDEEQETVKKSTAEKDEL

| Structure (SMILES) | concentration at 2 h [1] | Kp at 24 h [2] | inhibition [3] | inhibition [4] | Ratio IC50 (Homo sapiens [5]) | Activity (Mus musculus) | inhibition [6] | Ratio IC50 (Homo sapiens [7]) | inhibition [8] | inhibition (RAW264.7) | concentration at 2 h [9] | Ratio (Nucleic Acid) | bioavailability [10] | inhibition [11] | Kd (Endoplasmin) | Kd [12] |
| --- | --- | --- | --- | --- | --- | --- | --- | --- | --- | --- | --- | --- | --- | --- | --- | --- |
| CC(C)NCCCn1c(Sc2cc(Cl)cc(Cl)c2)nc2c(N)ncnc21 | 850 µM | 200 | Dose-dependent effect | Active | 33 | Non-toxic | Dose-dependent effect | > 100 | Dose-dependent effect | inactive | 100 µM | 100 | 80% | inactive | – | – |
| COC(=O)c1c(O)cc(O)c(Cl)c1CCC(=O)NC1=CC(=O)C(OC)=CC1=O | – | – | – | – | – | – | – | – | – | – | – | – | – | – | 0.52 µM | 0.87 µM |
